According to ChEMBL document CHEMBL1124097, “9-(2-Fluorobenzyl)-6-(alkylamino)-9H-purines. A new class of anticonvulsant agents” (1988):

Legend:
Format in all cases: functional
[1] = test system: Rattus norvegicus; assay: Anticonvulsant activity against maximal electroshock-induced seizures in rats after ip administration at 25 mg/kg (compared to standard); settings: route intraperitoneal
[2] = test system: Rattus norvegicus; assay: Anticonvulsant activity against maximal electroshock-induced seizures in rats after intraperitoneal administration.; settings: ip
Procedure, shortened: (§1)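 Male Sprague-Dawley rats were protected against maximal electroshock-induced seizures. The ED50 is the dose that protects 50% of animals from the hind-limb extensor component, calculated by the method of Miller. For ED50s given with standard error, at least 12 animals per dose level and four doses per compound were used. Otherwise, three doses with six animals per point were used.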

[3] = test system: Rattus norvegicus; assay: Anticonvulsant activity against maximal electroshock-induced seizures in rats after oral administration; procedure, shortened: as §1

SMILES	inhibition in vivo at 25 mg/kg [1] [%]	ED50 [2] [mg/kg]	ED50 [3] [mg/kg]
CNc1ncnc2c1ncn2Cc1cccc(OCc2ccccc2)c1	17	–	–
Fc1ccccc1Cn1cnc2c(NC3CCC3)ncnc21	–	33	–
CNc1ncnc2c1ncn2Cc1c(F)cccc1F	–	–	2.7
CNc1ncnc2c1ncn2Cc1ccc(N)cc1	–	25	–
CC(C)(C)Nc1ncnc2c1ncn2Cc1ccccc1F	–	> 50	–
CNc1ncnc2c1ncn2Cc1ccccc1C(F)(F)F	–	20	–
CNc1ncnc2c1ncn2Cc1c(F)cccc1Cl	–	12.5	–
CN(C)c1ncnc2c1ncn2Cc1c(F)cccc1Cl	–	5	10
CNc1ncnc2c1ncn2Cc1ccccc1C	–	10	25
CNc1ncnc2c1ncn2Cc1ccccc1	–	5	12
CNc1ncnc2c1ncn2Cc1cccc(F)c1	–	7	–
CNc1ncnc2c1ncn2Cc1ccc(F)cc1F	–	20	–
Nc1ncnc2c1ncn2Cc1ccccc1F	–	4.5	12
CNc1ncnc2c1ncn2Cc1cccc(O)c1	0	–	–
Fc1ccccc1Cn1cnc2c(N3CCCC3)ncnc21	–	12.5	35
CNc1ncnc2c1ncn2Cc1cccc(F)c1F	–	18	> 50
Fc1ccccc1Cn1cnc2c(N3CCC3)ncnc21	–	> 50	–
CN(C)c1ncnc2c1ncn2Cc1ccccc1	–	6	12
CNc1ncnc2c1ncn2Cc1ccccc1Cl	–	6.2	12.5
CNc1ncnc2c1ncn2Cc1ccc(F)cc1	33	–	–
CNc1ncnc2c1ncn2Cc1ccc([N+](=O)[O-])cc1	0	–	–
CN(C=O)c1ncnc2c1ncn2Cc1ccccc1F	–	11	25
O=C1NC(=O)C(c2ccccc2)(c2ccccc2)N1 [PHENYTOIN]	–	9.6	–
